Compounds with a hit are over-represented: about 6.7% of the library has one in this group of screens.
CSC inhib – cancer stem cell viability inhibitors, primary screen, luminescence; cancer stem cell-like cells viability; inhibition, % at 7.5 µM; 300,000 compounds, 1.1% hits; AID 2717, 2010; in the data active means inhibition above about 75%; tested in HMLE shEcad cells
T cruzi inh – inhibitors of intracellular T. cruzi growth, primary screen, luminescence, NIH3T3 host cells; 300,000 compounds, 1.4% hits; AID 1885, 2009; inhibition, % (no concentration beside the values); T. cruzi beta-gal in NIH3T3, 90 h;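 active means mean inhibition across valid replicates above about 55%, limit read from the data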;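 further: signal also drops with host cell toxicity which is not excluded here; higher percent means less beta-gal luminescence so fewer parasites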
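compound dosing = single 50 nL compound addition per well in DMSO | material = NIH/3T3 host cells with β-galactosidase reporter T. cruzi | input = 5,000 host fibroblasts per well | timing = ≥90 h infection period, 3 h prior cell attachment | read-out basis = percent inhibition of parasite-derived β-gal signal | detection = GalScreen β-gal luminescence, detergent lysis, 60 min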
Beta apoptosis – inhibitors of cytokine-induced beta cell apoptosis, primary screen, luminescence; AID 435005, 2010; protection from apoptosis, % (concentration not given with the values); INS-1E cytokine-induced death, ATP luminescence, 48 h; percent of positive-control rescue, neutral wells zero; 300,000 compounds, 0.8% hits;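 active means Every replicate reaches about 75%, or at least half do and their mean reaches it too, limit read from the data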;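 further: higher means more ATP so stronger rescue from cytokine killing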
CHOP inh – inhibitors of CHOP promoter induction, primary screen, cell-based, unfolded protein response, luciferase reporter; CHO-K1 CHOP-promoter luciferase, tunicamycin-induced, 15-18 h; 220,000 compounds, 3.8% hits; inhibition, % at 10 µM;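 active means compounds that reduced the stress-induced luciferase reporter signal by more than about 70% of percent inhibition, limit read from the data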
NR3A LBD binder – binders of NR3A ligand-binding domain, primary screen, biophysical, differential scanning fluorimetry, uHTS. AID 1259313, 2017. Tm shift relative to glycine control, % at 25 µM. NR3A LBD differential scanning fluorimetry, Tm shift; 0% = protein alone, 100% = glycine-bound protein. 340,000 compounds, 2.5% hits. Glutamate receptor ionotropic, NMDA 3A (GRIN3A) ligand-binding domain;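 active means melting temperature shift of at least 10% of the positive control shift, at one fixed dose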
PREPL inh – PREPL enzyme inhibitors, primary screen, biochemical, fluorescence polarization; inhibition, % at 5.96 µM; Prolyl endopeptidase-like (Homo sapiens), Q4J6C6; 320,000 compounds, 0.68% hits; recombinant PREPL, fluorescence polarization activity-based probe; AID 2751, 2010; in the data active means inhibition above about 43%
Target sequence (Q4J6C6 whole entry, looked up): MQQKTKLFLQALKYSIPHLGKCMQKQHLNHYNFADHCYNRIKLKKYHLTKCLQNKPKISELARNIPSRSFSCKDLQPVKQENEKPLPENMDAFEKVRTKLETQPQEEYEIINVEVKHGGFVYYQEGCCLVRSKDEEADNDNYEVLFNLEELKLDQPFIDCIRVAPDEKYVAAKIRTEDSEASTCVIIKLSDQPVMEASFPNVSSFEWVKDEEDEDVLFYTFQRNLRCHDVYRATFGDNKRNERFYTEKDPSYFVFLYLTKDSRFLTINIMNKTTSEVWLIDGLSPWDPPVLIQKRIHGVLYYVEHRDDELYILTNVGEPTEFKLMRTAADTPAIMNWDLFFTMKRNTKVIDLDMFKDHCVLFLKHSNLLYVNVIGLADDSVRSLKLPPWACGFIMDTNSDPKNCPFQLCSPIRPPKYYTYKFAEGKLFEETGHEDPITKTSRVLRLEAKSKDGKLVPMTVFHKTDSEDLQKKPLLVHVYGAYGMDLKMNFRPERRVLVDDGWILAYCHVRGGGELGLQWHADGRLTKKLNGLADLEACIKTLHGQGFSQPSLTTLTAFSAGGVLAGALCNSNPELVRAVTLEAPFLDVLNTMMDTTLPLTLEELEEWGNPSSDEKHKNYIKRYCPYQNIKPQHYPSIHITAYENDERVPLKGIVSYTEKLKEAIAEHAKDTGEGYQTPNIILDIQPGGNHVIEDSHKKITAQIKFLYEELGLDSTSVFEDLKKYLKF
Each line names hits and unclear results; the compound was inactive in the other large screens.

Cc1ccc(S(=O)(=O)NN=C2CCC(C(C)(C)C)CC2)cc1[N+](=O)[O-] (centres undefined)	none
CC(=O)c1ccc(NC(=O)CSc2ccsc2[N+](=O)[O-])cc1	NR3A LBD binder 11.8 (no result: CSC inhib, Beta apoptosis, PREPL inh)
CCn1cc(C(=O)NC(C)C23CC4CC(CC(C4)C2)C3)cn1 (centres undefined)	none
S=C(NCCC1=CCCCC1)NCc1ccco1	none (no result: CSC inhib)
CCOc1ccc(CC(=O)NNC(=S)Nc2ccccc2)cc1Br	NR3A LBD binder 13 (no result: Beta apoptosis)
CCC(C)(C)C1CCc2c(sc(NC(=O)c3ccoc3C)c2C(N)=O)C1 (centres undefined)	CHOP inh 71.9
Clc1ccc(-c2onc3c2CCCC3)cc1	CHOP inh 78
CCc1nnc(N/N=C/c2ccc(N3CCC(C)CC3)c([N+](=O)[O-])c2)n1N	none
c1ccc(CNc2c(-c3cccc(SC4CCCCC4)c3)nc3ccccn23)cc1	CSC inhib 102, Beta apoptosis 124 (no result: T cruzi inh, CHOP inh)
Cc1ccc(S(=O)(=O)Nc2ccc3nc(C)oc3c2)cc1	NR3A LBD binder 11 (no result: CSC inhib, T cruzi inh, Beta apoptosis, CHOP inh, PREPL inh)
O=C(O)c1ccc(COc2ccccc2C=C2C(=O)c3ccccc3C2=O)cc1	NR3A LBD binder 29
COC(=O)[C@H]1Cc2c([nH]c3ccccc23)[C@H](c2ccccc2)N1	NR3A LBD binder 10 (no result: CHOP inh)
COc1ccccc1C(=O)Nc1nnc(-c2ccc3c(c2)CCCC3)o1	CHOP inh 80 (no result: Beta apoptosis)
[O-][n+]1c(/C=C/c2ccccc2)ccc2ccccc21	NR3A LBD binder 19 (no result: CHOP inh, PREPL inh)
C[C@@H]1CN([C@H](C)CO)C(=O)c2cc(NC(=O)Nc3ccc(C(F)(F)F)cc3)ccc2O[C@H]1CN(C)S(=O)(=O)c1ccc(Cl)cc1	CSC inhib 77.8, NR3A LBD binder 19.4 (no result: T cruzi inh, CHOP inh)
CCn1cc([N+](=O)[O-])c(C(=O)N2N=C(c3ccccc3)CC2c2ccc([N+](=O)[O-])cc2)n1 (centres undefined)	none
O=C(CNC(=O)c1ccc(Br)o1)NCc1ccc(Cl)cc1	none (no result: CHOP inh)
CC(O)(C#CCN1CCCCC1)c1ccccc1 (centres undefined)	none
CC(C)(C)CC(=O)Nc1nnc(C(F)(F)F)s1	none
CCC1(C)CC(C(CC(=O)O)c2ccc(C)cc2)CCO1 (centres undefined)	NR3A LBD binder 11.0
C[C@@H](CSc1ccc(Br)cc1)CN1CC[C@H](C(C)(C)C)CCC1=O	CSC inhib 123, NR3A LBD binder 10 (no result: T cruzi inh, CHOP inh)
Cc1cc2ccccc2c(=O)n1CC(=O)NCC(=O)N1CCN(c2cccc(Cl)c2)CC1	CHOP inh 89.2
CCn1cc(CN2CCCC(CO)(Cc3ccc(F)cc3)C2)c2ccccc21 (centres undefined)	none (no result: CHOP inh)
Cc1ccc(C(=O)CCC(=O)Nc2cccc(C(F)(F)F)c2)cc1C	none (no result: CHOP inh)
COc1ccc(-c2csc(NC(=S)NC(=O)/C=C/c3ccco3)n2)cc1Br	CSC inhib 79, NR3A LBD binder 21
COc1ccc(-c2ccc(-c3cc(=O)oc4cc(OC)c(OC)c(OC)c34)cc2)cc1	none (no result: CSC inhib, T cruzi inh, Beta apoptosis, CHOP inh, PREPL inh)
Cc1ccc(-c2oc3ncnc(N)c3c2-c2ccc(C)cc2)cc1	CHOP inh 82 (no result: CSC inhib)
O=C(/C=C/c1ccc(OC(F)F)cc1)Nc1cccc(S(=O)(=O)N2CCOCC2)c1	NR3A LBD binder 20.1 (no result: CHOP inh)
COc1ccc(CCNC(=O)c2noc(C)c2[N+](=O)[O-])cc1OC	none (no result: CHOP inh)
Nc1ccc2c(c1)Cc1cc(N)c(Cl)cc1-2	none (no result: CSC inhib, T cruzi inh, Beta apoptosis, CHOP inh, PREPL inh)
COc1ccc(C(=O)/C=C/c2ccc(O)cc2)c2c1CC(O)C(C)(C)O2 (centres undefined)	none (no result: CSC inhib, T cruzi inh, Beta apoptosis, CHOP inh)
O=[N+]([O-])c1cnn(-c2nc(-c3ccccc3)cc(C(F)(F)F)n2)c1	none
COc1ccc(Cl)cc1NC(=O)CSc1nnc(C2CC2)n1N	none (no result: CSC inhib, T cruzi inh, Beta apoptosis, CHOP inh, PREPL inh)
CCCCOc1ccc(C(=O)N/N=C/c2cn[nH]c2-c2ccc(OC)c(OC)c2)cc1	none (no result: CSC inhib)
O=C(N/N=C/c1sc(N2CCOCC2)nc1-c1ccccc1)c1ccccc1Cl	none
COc1cccc(NC(=O)Nc2nc(SC(C)(C)C)ns2)c1	CSC inhib 95.6, NR3A LBD binder 40.2 (no result: Beta apoptosis, CHOP inh)

From PubChem BioAssay
